Activity calls are given as the source filed them. The rule behind the calls is not given here.
Columns and labels:
Insulin-degrading enzyme = molecular target: T1, Insulin-degrading enzyme (Homo sapiens, UniProt P14735); experiment: (§1) Inhibition of human recombinant IDE-mediated amyloid beta (16 to 23) hydrolysis using ATTO 655-Cys-Lys-Leu-Val-Phe-Phe-Ala-Glu-Asp-Trp as substrate preincubated for 10 mins measured after 30 mins by spectrophotometer analysis
T1 sequence (P14735 whole entry): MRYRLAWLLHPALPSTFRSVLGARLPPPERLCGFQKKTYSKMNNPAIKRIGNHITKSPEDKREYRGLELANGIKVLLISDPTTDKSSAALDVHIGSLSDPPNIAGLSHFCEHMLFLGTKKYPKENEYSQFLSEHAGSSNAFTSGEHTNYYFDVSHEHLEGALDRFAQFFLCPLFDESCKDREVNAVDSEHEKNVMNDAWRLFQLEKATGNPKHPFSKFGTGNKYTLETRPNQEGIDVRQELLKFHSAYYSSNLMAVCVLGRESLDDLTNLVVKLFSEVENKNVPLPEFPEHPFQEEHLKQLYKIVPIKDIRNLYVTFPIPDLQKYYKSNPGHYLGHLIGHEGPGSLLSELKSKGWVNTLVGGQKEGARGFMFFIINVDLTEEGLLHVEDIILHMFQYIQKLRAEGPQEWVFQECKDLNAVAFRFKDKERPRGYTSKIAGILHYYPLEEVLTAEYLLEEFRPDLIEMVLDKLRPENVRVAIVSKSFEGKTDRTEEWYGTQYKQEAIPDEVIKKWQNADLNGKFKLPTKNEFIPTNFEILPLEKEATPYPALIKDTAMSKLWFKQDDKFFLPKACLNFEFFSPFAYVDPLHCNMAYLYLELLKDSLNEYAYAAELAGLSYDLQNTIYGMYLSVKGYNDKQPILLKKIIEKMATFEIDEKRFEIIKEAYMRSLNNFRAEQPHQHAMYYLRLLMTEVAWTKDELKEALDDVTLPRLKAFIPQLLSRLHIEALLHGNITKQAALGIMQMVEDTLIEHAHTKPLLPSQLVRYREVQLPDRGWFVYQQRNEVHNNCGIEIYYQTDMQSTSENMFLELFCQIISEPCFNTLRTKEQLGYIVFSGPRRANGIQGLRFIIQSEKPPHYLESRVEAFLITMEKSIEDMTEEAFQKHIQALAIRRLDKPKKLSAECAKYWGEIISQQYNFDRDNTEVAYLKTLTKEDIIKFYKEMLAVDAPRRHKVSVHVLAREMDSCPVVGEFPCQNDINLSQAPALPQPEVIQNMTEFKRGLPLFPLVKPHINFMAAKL

[1] = molecular target: Insulin-degrading enzyme (Homo sapiens) (UniProt P14735); experiment: Competitive inhibition of human recombinant IDE-mediated amyloid beta (16 to 23) hydrolysis using ATTO 655-Cys-Lys-Leu-Val-Phe-Phe-Ala-Glu-Asp-Trp as substrate
Summary of the method: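 Human recombinant IDE (1.87 ng/μL) preincubated 10 min at 37 °C with compound in 50 mM Hepes, 100 mM NaCl, pH 7.4. Reaction started with quenched ATTO 655-labelled peptide substrate (5 μM final), 1% DMSO final. Fluorescence read after 30 min (ex 635, em 750 nm). 8-point dose-response curves, average of at least three independent measurements. EDTA reference (2 mM).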

[2] = molecular target: Insulin-degrading enzyme (Homo sapiens) (UniProt P14735); experiment: Reversible inhibition of human recombinant IDE-mediated amyloid beta (16 to 23) hydrolysis using ATTO 655-Cys-Lys-Leu-Val-Phe-Phe-Ala-Glu-Asp-Trp as substrate at 20 uM preincubated for 20 mins measured measured after 100 fold dilution by spectrophotometer analysis
[3] = molecular target: Insulin-degrading enzyme (Homo sapiens) (UniProt P14735); experiment: as §1

IC50 (Insulin-degrading enzyme) | inhibition [1] | inhibition [2] | inhibition [3] | Structure (SMILES)
600 nM |  |  |  | COC(=O)[C@H](Cc1c[nH]cn1)NC(=O)CN(CCCc1ccccc1)CC(=O)O
> 100000 nM |  |  |  | COC(=O)[C@H](Cc1c[nH]cn1)NC(=O)CN(CC(=O)O)C(=O)c1ccccc1
 | Active | Active | Dose-dependent effect | COC(=O)[C@H](Cc1c[nH]cn1)NC(=O)CN(CC(=O)O)Cc1ccccc1

Source: ChEMBL document CHEMBL3232818, “Imidazole-derived 2-[N-carbamoylmethyl-alkylamino]acetic acids, substrate-dependent modulators of insulin-degrading enzyme in amyloid-β hydrolysis” (Eur J Med Chem, 2014)
